# INS promoter act – TRM-6 insulin promoter activation. 0.81% of 130,000 active. activation, % at 2 µM. TRM-6 cells (human fetal islet line), insulin promoter eGFP reporter, imaging; plate-scaled: unstimulated 0, stimulated control 100;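 active means activation at 2 µM above a set limit, confirmed on inspection of the cell images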;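 further: share of cells whose green reporter signal exceeds an intensity cutoff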
#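 Assay system: TRM-6 insulin promoter–eGFP reporter cells / Input: 1,000 cells per well / Medium: Low-glucose (5.5 mM) medium with tamoxifen / Also added: tamoxifen inducer, 0.75 µM, in seeding medium / Timing: overnight tamoxifen, then two-day compound incubation at 37 °C / Signal: automated fluorescence imaging of paraformaldehyde-fixed, Hoechst-counterstained cells, green channel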
# * hit, by the source's call. The full list was thinned out, with hits kept by preference.
SMILES,INS promoter act
O=C(Nc1ccccc1O)c1cccc(S(=O)(=O)N2CCOCC2)c1,462*
CN(C)CCCC1(O)c2ccccc2C=Cc2ccccc21,223
Cc1cc(C)n2nc(C(=O)Nc3ccc4c(c3)CCC4)nc2n1,-5
COc1cc2[nH]ccc(=O)c2cc1OC,0
Cc1ccc2c(c1)C(=O)C(=O)N2CC(=O)Nc1ccc(N2CCOCC2)cc1,0
Cc1ccc(Oc2ncnc(N)c2[N+](=O)[O-])cc1C,312*
COc1ccc(N2C(=O)CC(Nc3cccc(C(C)=O)c3)C2=O)cc1OC (stereo not given),1
O=C(O)c1ccc(CS(=O)c2cccc(C(F)(F)F)c2)o1 (stereo not given),40
O=C(c1ccccc1)c1c2c(cc3sc4ccccc4[n+]13)-c1cccc3cccc-2c13,233*
CCCn1nnc(NC(=O)c2ccc(OCC)c(Cl)c2)n1,623*
COc1ccc(NS(=O)(=O)c2ccc(NS(=O)(=O)c3ccc(C)cc3)cc2)nn1,-4
COc1ccc(NC(=O)CC(C)c2ccccc2)c([N+](=O)[O-])c1 (stereo not given),443*
N#C/C(=C\Nc1ccccc1SC(F)(F)F)c1nc(-c2ccccc2)cs1,4
FC(F)(F)C(Oc1nc(Nc2ccc(Cl)cc2)nc(N2CCOCC2)n1)C(F)(F)F,279
CN1CCC(Oc2ccccc2Sc2ccccc2)CC1,0
CN(C)CCNC(=O)C12CC3(C)CC(C)(CC(C)(C3)C1)C2,-5
N#Cc1nc(-c2ccco2)oc1NCCCn1ccnc1,-7
CCn1ncc(Cl)c1C(=O)NC(=S)Nc1c(C)cc(C)cc1[N+](=O)[O-],293*
COc1cc(NC(=O)CSCC(=O)Nc2cccc(C(F)(F)F)c2)c(Cl)cc1Cl,-9
CN(C)c1ccnc(SCc2ccccc2Cl)c1C#N,-73
Clc1ccc2c(c1)C(N1CCNCC1)Cc1ccccc1S2 (stereo not given),507*
Cc1cc(NC(=O)c2cnn3c(C(F)F)cc(C4CC4)nc23)no1,107
Clc1cccc(/C=N/Nc2nnc(Cl)c3ccccc23)c1,9
CN(C)C(=O)CN(c1ccc2c(c1)OCO2)S(C)(=O)=O,-71
CCOc1cc(-c2noc(CCC(=O)Nc3cccnc3)n2)ccc1OC,-3
SMILES,INS promoter act
CCOc1cc(CN2CCN(C(=O)c3ccco3)CC2)ccc1OC,9
COc1cccc(C(C(=O)NC2CCCCC2)N(C(=O)c2ccccn2)c2cccnc2)c1 (stereo not given),627*
CN(C)S(=O)(=O)c1cc(NC(=O)[C@H](Cc2ccccc2)N2C(=O)c3ccccc3C2=O)ccc1Cl,414*
O=C(CC1CCCCC1)N1CCCC(c2nc(-c3ccc(S(=O)(=O)N4CCCC4)cc3)no2)C1 (stereo not given),9
CC(C)n1nnnc1SCC(=O)NCCc1ccccc1,75*
CC1CCN(Cc2c(O)ccc3c2O/C(=C\c2ccco2)C3=O)CC1,486*
CCS(=O)(=O)N1Cc2ccccc2CC1C(=O)N1CCN(c2cccc(C)c2C)CC1 (stereo not given),9
CCCCCCNS(=O)(=O)c1nc2nc(C)cc(C)n2n1,114
Cc1cc(C)nc(N/N=C/c2ccccc2)n1,-18
Cc1cccc(-n2ncc3c(N4CCOCC4)ncnc32)c1,2
O=C(NCc1ccco1)c1ccc(-c2ccccc2Cl)o1,-7
Cc1ccccc1Oc1ncnc(N)c1[N+](=O)[O-],8
O=C(CCCN1C(=O)CCC1=O)Nc1ccc2c(c1)OCCO2,118
CCOC(=O)C1CCN(C(=O)C2CCCCC2)CC1,562*
COc1ccc(-n2cc(CNCCc3cnc[nH]3)c(-c3cccc(F)c3)n2)cc1,-2
CCOC(=O)N1CCN(C(=O)C2CCN(S(=O)(=O)N3CCCC3)CC2)CC1,0
O=C(N/N=C/C1=C(N2CCOCC2)C(=C\c2ccccc2)/CC1)Nc1ccccc1,6
Cc1ccc(N(C(=O)CCl)C(C(=O)NC2CCCCC2)c2cccnc2)cc1C (stereo not given),163
Cc1ccc(NC(=O)CC(O)(C(F)(F)F)C(F)(F)F)cc1,-77
Cc1ccc(CCNC(=O)CCc2nc3ccccc3[nH]2)cc1,5
CCOc1ccc(C(=O)Nc2cc(NC(=O)c3ccc(OCC)c(Cl)c3)cc(C(=O)O)c2)cc1Cl,-6
CCOC(=O)CC1C(=O)NCCN1Cc1ccc(OC)c(OC)c1 (stereo not given),154
Cc1csc(NC(=O)CS(=O)(=O)c2ccccc2)n1,-71
CC(=O)NC1C(Oc2ccc3c(C)cc(=O)oc3c2)OC(COC(C)=O)C(OC(C)=O)C1OC(C)=O (stereo not given),-8
COCCCN1CN(Cc2ccccc2)CNC1=S,-2
SMILES,INS promoter act
Cc1ccc(NC(=S)N(CCCN(C)C)Cc2cc3cc4c(cc3[nH]c2=O)OCO4)c(C)c1,0
O=c1c2ccccc2nc2c3ccccc3c(NCCN3CCOCC3)nn12,9
c1ccc2c(c1)CCN(Cc1nnnn1Cc1ccc3c(c1)OCO3)C2,-7
CCN(CCCNC(=O)CN1C(=O)COc2ccccc21)c1cccc(C)c1,0
COC(=O)/C=C/c1ccsc1NC(C)=O,-8
CC[n+]1c(/C=C/N(C)c2ccccc2)oc2ccccc21,156
COc1ccc(OC)c2sc(N(CCN(C)C)C(=O)c3cc(Cl)sc3Cl)nc12,283*
CCCCNCCCOc1cccc(Cl)c1Cl,-3
CCc1cccc(NC(=O)C2CCCN(S(=O)(=O)c3c(C)[nH]c(=O)[nH]c3=O)C2)c1 (stereo not given),83*
Cn1c(=N)n(CC(=O)O)c2ccccc21,0
CN(C)C(=O)N1CCCC(C(=O)NCc2ccccc2Cl)C1 (stereo not given),-8
Cc1nc2c(C(=O)NCCC(C)C)c[nH]n2c(=O)c1Cc1ccccc1F,0
CC(C)(C)Nc1nc(NC(C)(C)C)nc(-n2ccnc2)n1,348
CCCc1cc(-n2cnc3ccccc32)n2c(nc3ccccc32)c1C#N,76*
O=C(COC(=O)C1CCCCC1)Nc1ccccc1OC(F)F,122
CCCn1nnc(NC(=O)c2ccc(Br)cc2)n1,-79
CCCCCCCCC(=O)NNC(=O)c1c(O)c2ccccc2n(CCC)c1=O,0
CC1=C(OC(=O)C(C)(C)C)C(C)(C)C(c2ccccc2)OC1=O (stereo not given),5
COc1ccc(OC)c(NC(=O)CNC(=O)Cn2c(C)cc3ccccc3c2=O)c1,-10
CCOC(=O)C1CCCN(C(=S)Nc2ccc(OC)cc2)C1 (stereo not given),0
CC[n+]1c(/C=C/Nc2ccccc2)oc2ccc(OC)cc21,456*
O=C(c1ccccn1)N(Cc1cccs1)C1(C(=O)NC2CCCCC2)CCCCC1,136
COC(=O)C1=C(C)NC(=S)NC1c1ccc(-c2cccc(Cl)c2)o1 (stereo not given),0
c1cncc(C(c2nnnn2C2CCCC2)N2CCN(Cc3ccc4c(c3)OCO4)CC2)c1 (stereo not given),119
Cc1cccc(NC(=O)C(=O)NCCCN2CCOCC2)c1,3
CCOC(=O)c1cnc(SCc2ccccc2)nc1N,106
O=C(Nc1nc(SCc2ccc(F)cc2)ns1)c1ccco1,94
COc1ccc(-c2nc(N)n(S(=O)(=O)c3ccc(C)cc3)n2)cc1,8
CCOC(=O)CSc1nnc(CNC(=O)c2ccc(OC)c(OC)c2)n1C,0
